Experimental data published in BindingDB's records for doi:10.1016/j.bmcl.2005.08.013 (Kosan Biosciences, 2005).

Target: Heat shock protein HSP 90-alpha (Homo sapiens, UniProt P07900)
Test: Binding affinity for human heat shock protein 90 in scintillation proximity assay
Method in brief: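 Purified full-length human Hsp90 was used as the target protein. Binding was measured by scintillation proximity assay.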

Compound	Kd [µM]
CO[C@H]1C=CC=C(C)C(=O)Nc2cc(O)c(N=CCN(C)C)c(c2O)C[C@@H](C)C[C@H](OC)[C@H](O)[C@@H](C)/C=C(\C)[C@@H]1OC(=O)NCC(N)=O [Carbamoylmethyl-carbamic acid (4E,6Z)-(13S,14S,17R,19S)-19-(2-dimethylamino-ethylamino)-13-(S)-hydroxy-8,14-dimethoxy-4,12,16-trimethyl-10-(R)-methyl-3,20,22-trioxo-2-aza-bicyclo[16.3.1]docosa-1(21),4,6,10,18-pentaen-9-yl ester]	> 100
CO[C@H]1C=CC=C(C)C(=O)Nc2cc(O)c(N=CCN(C)C)c(c2O)C[C@@H](C)C[C@H](OC)[C@H](O)[C@@H](C)/C=C(\C)[C@@H]1OC(=O)c1cnc[nH]1 [3H-Imidazole-4-carboxylic acid (E)-(8R,10R,15S,20S)-19-(2-dimethylamino-ethylamino)-13-(S)-hydroxy-8,14-dimethoxy-4,12,16-trimethyl-10-(S)-methyl-3,20,22-trioxo-2-aza-bicyclo[16.3.1]docosa-1(21),4,6,10,18-pentaen-9-yl ester]	> 100
CNC(=O)O[C@H]1/C(C)=C/[C@H](C)[C@@H](O)[C@@H](OC)C[C@H](C)Cc2c(O)c(cc(O)c2N=CCN(C)C)NC(=O)C(C)=CC=C[C@@H]1OC [Methyl-carbamic acid (4E,6Z)-(13S,14S,17R,19S)-19-(2-dimethylamino-ethylamino)-13-(S)-hydroxy-8,14-dimethoxy-4,12,16-trimethyl-10-(R)-methyl-3,20,22-trioxo-2-aza-bicyclo[16.3.1]docosa-1(21),4,6,10,18-pentaen-9-yl ester]	> 100
CO[C@H]1C=CC=C(C)C(=O)Nc2cc(O)c(N=CCN(C)C)c(c2O)C[C@@H](C)C[C@H](OC)[C@H](O)[C@@H](C)/C=C(\C)[C@@H]1OC(=O)NN [Hydrazinecarboxylic acid (4E,6Z)-(13S,14S,17R,19S)-19-(2-dimethylamino-ethylamino)-13-(S)-hydroxy-8,14-dimethoxy-4,12,16-trimethyl-10-(R)-methyl-3,20,22-trioxo-2-aza-bicyclo[16.3.1]docosa-1(21),4,6,10,18-pentaen-9-yl ester]	> 100
CO[C@H]1C=CC=C(C)C(=O)Nc2cc(O)c(N=CCN(C)C)c(c2O)C[C@@H](C)C[C@H](OC)[C@H](O)[C@@H](C)/C=C(\C)[C@@H]1OC(=O)NCCO [(2-Hydroxy-ethyl)-carbamic acid (4E,6Z)-(13S,14S,17R,19S)-19-(2-dimethylamino-ethylamino)-13-(S)-hydroxy-8,14-dimethoxy-4,12,16-trimethyl-10-(R)-methyl-3,20,22-trioxo-2-aza-bicyclo[16.3.1]docosa-1(21),4,6,10,18-pentaen-9-yl ester]	> 100
CO[C@H]1C=CC=C(C)C(=O)Nc2cc(O)c(N=CCF)c(c2O)C[C@@H](C)C[C@H](OC)[C@H](O)[C@@H](C)/C=C(\C)[C@@H]1OC(=O)NN [Hydrazinecarboxylic acid (4E,6Z)-(13S,14S,17R,19S)-19-(2-fluoro-ethylamino)-13-(S)-hydroxy-8,14-dimethoxy-4,12,16-trimethyl-10-(R)-methyl-3,20,22-trioxo-2-aza-bicyclo[16.3.1]docosa-1(21),4,6,10,18-pentaen-9-yl ester]	> 100
CONC(=O)O[C@H]1/C(C)=C/[C@H](C)[C@@H](O)[C@@H](OC)C[C@H](C)Cc2c(O)c(cc(O)c2N=CCN(C)C)NC(=O)C(C)=CC=C[C@@H]1OC [Geldanamycin derivative]	> 100
CO[C@H]1C=CC=C(C)C(=O)Nc2cc(O)c(N3CCC3)c(c2O)C=C(C)C[C@H](OC)[C@H](O)[C@@H](C)/C=C(\C)[C@@H]1OC(=O)NO [Geldanamycin derivative]	> 100
CO[C@H]1C=CC=C(C)C(=O)Nc2cc(O)c(N=CCN(C)C)c(c2O)C[C@@H](C)C[C@H](OC)[C@H](O)[C@@H](C)/C=C(\C)[C@@H]1OC(=O)N(C)N [N-Methyl-hydrazinecarboxylic acid (4E,6Z)-(13S,14S,17R,19S)-19-(2-dimethylamino-ethylamino)-13-(S)-hydroxy-8,14-dimethoxy-4,12,16-trimethyl-10-(R)-methyl-3,20,22-trioxo-2-aza-bicyclo[16.3.1]docosa-1(21),4,6,10,18-pentaen-9-yl ester]	> 100
CO[C@H]1C=CC=C(C)C(=O)Nc2cc(O)c(N=CCN(C)C)c(c2O)C[C@@H](C)C[C@H](OC)[C@H](O)[C@@H](C)/C=C(\C)[C@@H]1OC(=O)NCCN(C)C [(2-Dimethylamino-ethyl)-carbamic acid (4E,6Z)-(13S,14S,17R,19S)-19-(2-dimethylamino-ethylamino)-13-(S)-hydroxy-8,14-dimethoxy-4,12,16-trimethyl-10-(R)-methyl-3,20,22-trioxo-2-aza-bicyclo[16.3.1]docosa-1(21),4,6,10,18-pentaen-9-yl ester]	> 100
CO[C@H]1C=CC=C(C)C(=O)Nc2cc(O)c(N=CCF)c(c2O)C[C@@H](C)C[C@H](OC)[C@H](O)[C@@H](C)/C=C(\C)[C@@H]1OC(=O)NO [Geldanamycin derivative]	> 100
CO[C@H]1C=CC=C(C)C(=O)Nc2cc(O)c(N3CCC3)c(c2O)C=C(C)C[C@H](OC)[C@H](O)[C@@H](C)/C=C(\C)[C@@H]1OC(=O)NN [Hydrazinecarboxylic acid (4E,6Z)-(13S,14S,17R,19S)-19-azetidin-1-yl-13-(S)-hydroxy-8,14-dimethoxy-4,12,16-trimethyl-10-(R)-methyl-3,20,22-trioxo-2-aza-bicyclo[16.3.1]docosa-1(21),4,6,10,18-pentaen-9-yl ester]	> 100
CO[C@H]1C=CC=C(C)C(=O)Nc2cc(O)c(N=CCN(C)C)c(c2O)C[C@@H](C)C[C@H](OC)[C@H](O)[C@@H](C)/C=C(\C)[C@@H]1OC(=O)c1ccc[nH]1 [1H-Pyrrole-2-carboxylic acid (E)-(8R,10R,15S,20S)-19-(2-dimethylamino-ethylamino)-13-(S)-hydroxy-8,14-dimethoxy-4,12,16-trimethyl-10-(S)-methyl-3,20,22-trioxo-2-aza-bicyclo[16.3.1]docosa-1(21),4,6,10,18-pentaen-9-yl ester]	> 100
